Screening results (PubChem BioAssay)
Most compounds without a hit are left out; they make up all but 10% or so of the library.
L major viab: inhibitors of Leishmania major promastigote growth; Leishmania major promastigotes, resazurin fluorescence viability; AID 1063; 200,000 compounds, 9% hits; inhibition, % at 10 µM; in the data active = inhibition above about 50%;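 also: promastigotes grown with compound for 44 hours at 28 °C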
WT yeast gro inh: growth inhibition of WT yeast, mitochondrial fusion screen. 190,000 compounds, 2.1% hits. inhibition, % at 10 µM. mitochondrial fusion phenotypic screen, WT strain. AID 1362; in the data active = inhibition above about 58%; tested in S. cerevisiae
PMI act hi M6P: activators of human phosphomannose isomerase at near-saturating mannose 6-phosphate | P34949 | 190,000 compounds, 0.34% hits | coupled PMI enzyme assay, resazurin fluorescence, 20 min; stronger effect = higher value; 1 = untreated enzyme, 0 = substrate-free blank | AID 1216 | activation factor at 20 µM;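 active = activation factor of 2 or more at 20 µM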
Target sequence (P34949 whole entry, looked up): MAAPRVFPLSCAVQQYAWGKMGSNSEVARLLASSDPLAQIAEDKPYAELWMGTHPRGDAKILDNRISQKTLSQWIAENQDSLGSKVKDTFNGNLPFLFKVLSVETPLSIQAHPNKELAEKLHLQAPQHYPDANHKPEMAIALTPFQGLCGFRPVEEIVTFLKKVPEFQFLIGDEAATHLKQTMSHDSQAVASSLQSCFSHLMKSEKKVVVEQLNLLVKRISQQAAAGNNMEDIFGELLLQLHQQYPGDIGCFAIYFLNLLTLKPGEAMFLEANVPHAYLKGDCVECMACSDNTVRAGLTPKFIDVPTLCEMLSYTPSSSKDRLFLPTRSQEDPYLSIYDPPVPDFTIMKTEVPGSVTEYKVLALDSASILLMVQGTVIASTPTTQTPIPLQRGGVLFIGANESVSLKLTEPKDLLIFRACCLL
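Material: human phosphomannose isomerase with PGI, G6PDH, diaphorase coupling enzymes. Quantity: 15 ng/mL PMI. Medium: HEPES pH 7.4 buffer with MgCl2 and Tween-20. Reagent: Near-saturating mannose-6-phosphate, 1.0 mM. Compound: 20 µM single dose. Times: enzyme reaction with compound 20 min at room temperature. Detection: resorufin fluorescence at Ex 544/Em 590 nm.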
Diaphorase act: diaphorase activation or chemical reduction counter-screen. 190,000 compounds, 0.005% hits. Diaphorase/resazurin coupled assay, resorufin fluorescence, 16 min; stronger effect = higher value; 1 = vehicle wells, 0 = NADH-free wells. activation factor at 20 µM;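 active = diaphorase activity raised at least twofold by the compound at 20 µM; inactive = activation factor below 2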
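Assay system: bacterial diaphorase enzyme (C. kluyveri) / Input: enzyme 0.07 U/mL final / Medium: 50 mM HEPES pH 7.4 with 4.542 mM MgCl2, 0.005% Tween 20 / Doses: single compound dose of 20 µM, 1% DMSO final / Incubation: 16 min enzyme reaction, ambient temperature / Signal: fluorescence, excitation 544 nm and emission 590 nm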
PMI activator: increases human mannose-6-phosphate isomerase activity; purified human PMI, coupled resazurin fluorescence, 20 min; stronger effect = higher value; 1 = vehicle control, 0 substrate-free wells; activation factor at 20 µM; 190,000 compounds, 0.005% hits;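 active = activation factor of 2 or more at 20 µM, relative to plate controls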
Each line names hits and unclear results; the compound was inactive in the other large screens.

COCc1cc(=O)[nH]c(Nc2nc3ccccc3o2)n1	L major viab 99
CCNCc1ccc(OCc2ccccc2F)c(OC)c1	L major viab 81.0
Cc1cc(C)cc(NCc2cc3c(cc2[N+](=O)[O-])OCO3)c1	none
Cc1ccsc1/C=N/NC(=O)c1ccccn1	L major viab 60
Cc1ccc(NC(=O)c2ccc([N+](=O)[O-])o2)cc1C	L major viab 100.2
ONc1cccnc1-n1nc(C(F)(F)F)cc1C(F)(F)F	none
COc1ccccc1N1CCN(C2=Nc3cccc4cccc2c34)CC1	L major viab 77.2
O=C(COC(=O)c1ccccc1O)Nc1cccnc1Cl	none
COC(=O)C1CCN(CCCOc2ccc(CN3CCN(c4ccc([N+](=O)[O-])cc4)CC3)cc2)CC1	L major viab 95
COc1ccc(/C=C/C=N/NC(=O)COc2ccc(OC)cc2)cc1	none
OCCNCCOc1ccccc1-c1ccccc1	none
COc1ccc(CN2CC(C(=O)NCCC(C)C)CC2=O)cc1 (stereo not given)	L major viab 99.9
O=C(Nc1ccc(N2CCCC2)c(Cl)c1)c1ccc([N+](=O)[O-])o1	L major viab 101, WT yeast gro inh 86
O=C(NNC(=O)c1ccco1)c1cccc([N+](=O)[O-])c1	none
COc1cc(CO)ccc1OCC(=O)Nc1ccc(Br)cc1	none
CC1CCC(NC(=O)C2c3ccccc3C(=O)N2Cc2cccs2)CC1 (stereo not given)	none
CCCC(O)(c1ccc(Cl)cc1)C(CN1CCOCC1)c1ccccc1 (stereo not given)	L major viab 73.2
C=CCn1c(=O)c2c3c(sc2n2c(Nc4ccc(OC)cc4)nnc12)CCCC3	none
Cc1cc(C)c2c(=O)[nH]c(SCC(=O)c3ccc(F)c(C)c3)nc2n1	none
Cc1cccc(NC(=O)c2ccc([N+](=O)[O-])o2)c1C	L major viab 97
O=S(=O)(c1ccc(-c2nnc(SCc3nnc(-c4ccccc4)o3)o2)cc1)N1CCCC1	L major viab 100
CCC(=O)N(C)CCc1cc2c(c(OC)c1/C=N/NC(=O)c1ccc(Br)cc1)OCO2	none
CN(C)CCCNCCCNC(=O)/C=N/O	none
Cc1noc(N)c1C1(O)C(=O)Nc2c(Cl)cc(Cl)cc21 (stereo not given)	none
Cc1c(Cl)cccc1N1CC(C)(C)C1=O	none
O=C1C=C(c2ccccc2)C(=O)N1Nc1ccccc1	WT yeast gro inh 86.6
CC(=O)Sc1nc(-c2ccccc2)[nH]c1S(=O)(=O)c1ccc(C)cc1	PMI act hi M6P 2.2
Cc1cc(C)c(NC(=O)/C=C\C(=O)O)c([N+](=O)[O-])c1	none
Cc1ccc(-n2c(SCC(=O)NCc3ccco3)nc3c(sc4ccccc43)c2=O)cc1	none
CCOc1ccc2[nH]c(=O)c(CN(CCN3CCCC3)C(=S)Nc3ccccc3OCC)cc2c1	L major viab 98.1
COC(=O)c1ccc2c(=O)[nH]c(CSc3nnc(C(F)(F)F)n3C)nc2c1	L major viab 55.9
O=C(Nc1cc(Cl)cc(Cl)c1)C(c1ccccc1)N1CCCCC1 (stereo not given)	WT yeast gro inh 66
COc1cc(S(=O)(=O)NCC2OCCc3ccccc32)ccc1-n1cnnn1 (stereo not given)	none
O=S(=O)(Cc1cccc(C(F)(F)F)c1)c1ncn[nH]1	none
CC(C)(C)NC(=S)NC(=O)C12CCC3CC(CC(C3)C1)C2	WT yeast gro inh 73
C=C(C)[C@@H]1CC=C(CN2CCC(CCOC)(C(=O)OCC)CC2)CC1	L major viab 79
O=C(Nc1nccs1)c1cccc(N2C(=O)C3C4C=CC(C4)C3C2=O)c1 (stereo not given)	L major viab 51
CC1CCN(C(=S)Nc2ccc(SC(F)F)cc2)CC1	L major viab 72
CC1CCN(CC(O)COC2CC(C)CCC2C(C)C)CC1 (stereo not given)	L major viab 90
Cc1ccc(C(=O)OCn2ncc(Cl)c(Cl)c2=O)cc1	L major viab 100.6
O=C(NC1=NCCS1)c1cccc2ccccc12	WT yeast gro inh 81.3
O=C(NC(=S)Nc1ccc2c(c1)OCCO2)c1cccc(Br)c1	L major viab 68
Cc1ccc(C)c(OC(=O)c2cncc(Br)c2)c1	none
Cc1ccc2nc(C)cc(Cl)c2c1	none
CCN(CC)S(=O)(=O)c1cc(NS(=O)(=O)c2cccc(Cl)c2)ccc1C	L major viab 65
COCCCNC(=O)CCC(=O)NNc1nc2ccccc2c2nc(C)nn12	none
O=C(Nc1ccccc1)N1CCN(c2cccc(C(F)(F)F)c2)CC1	L major viab 89.6
COc1cc(CN(C)Cc2ccccc2)cc(OC)c1O	none
COC(=O)COc1cccc(NC(=O)COc2ccccc2)c1	L major viab 91
CC(C)CCNC(=O)CCc1nnc(COc2ccccc2)o1	none
O=C(COC(=O)CNC(=O)c1ccc2c(c1)OCO2)Nc1ncc(Cl)cc1Cl	none
CC1CC(C)(C)NC(=S)O1 (stereo not given)	none
Cc1cccc(Cn2cc(/C=C/[N+](=O)[O-])c3ccccc32)c1	L major viab 77
C(=N\Nc1nc2ccccc2[nH]1)/c1ccncc1	none
COc1ccc2nc(Nc3nc(C)c(CCC(C)C)c(=O)[nH]3)nc(C)c2c1	L major viab 99
CCC(C)NC(=O)c1ccccc1-c1nc2ccccc2[nH]1 (stereo not given)	none
Cc1nc2c3cc(Cl)ccc3n(CCN3CCCCC3)c2s1	none
S=C(NC12CC3CC(CC(C3)C1)C2)N1CCCC1	L major viab 53
Cc1ccc(Nc2nc(-c3sc(NC(=O)c4ccco4)nc3C)cs2)cc1	L major viab 61
CCC(C(=O)NCc1ccco1)N(C(=O)CNS(=O)(=O)c1ccccc1)c1ccc(OC)cc1 (stereo not given)	none
Oc1cccc2ccc(/C=C/c3cccs3)nc12	L major viab 94.5
